# In ChEMBL document CHEMBL1152298 (J Med Chem, 2008):
# pKi: −log10 of the molar value. Active and inactive are the calls of the source. The rule behind the calls is not given here.
# Legend:
# [1] = target: GABA A receptor alpha-3/beta-2/gamma-2 (Rattus norvegicus, UniProt P18508+P20236+P63138); test: Displacement of [3H]Ro-151788 from benzodiazepine binding site of GABAA alpha-3-beta-2-gamma-2 receptor expressed in HEK293T cells; type: cell-based, HEK-293T
# Summary of the method: (§1)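 α2 or α3 subunits were co-transfected with β2 and γ2, all in pRK5, into HEK293T cells by CaHPO4 precipitation at 4 μg per subunit. Membranes were prepared at 48 h. IC50 came from a one-site competition fit and was converted to Ki by Cheng-Prusoff. Mean ± SD of ≥3 experiments.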
# [2] = target: GABA A receptor alpha-2/beta-2/gamma-2 (Rattus norvegicus, UniProt P18508+P23576+P63138); test: Displacement of [3H]Ro-151788 from benzodiazepine binding site of GABAA alpha-2-beta-2-gamma-2 receptor expressed in HEK293T cells; type: cell-based, HEK-293T; summary of the method: as §1
# GABA A receptor alpha-2/beta-2/gamma-2, sequence (P18508 whole entry): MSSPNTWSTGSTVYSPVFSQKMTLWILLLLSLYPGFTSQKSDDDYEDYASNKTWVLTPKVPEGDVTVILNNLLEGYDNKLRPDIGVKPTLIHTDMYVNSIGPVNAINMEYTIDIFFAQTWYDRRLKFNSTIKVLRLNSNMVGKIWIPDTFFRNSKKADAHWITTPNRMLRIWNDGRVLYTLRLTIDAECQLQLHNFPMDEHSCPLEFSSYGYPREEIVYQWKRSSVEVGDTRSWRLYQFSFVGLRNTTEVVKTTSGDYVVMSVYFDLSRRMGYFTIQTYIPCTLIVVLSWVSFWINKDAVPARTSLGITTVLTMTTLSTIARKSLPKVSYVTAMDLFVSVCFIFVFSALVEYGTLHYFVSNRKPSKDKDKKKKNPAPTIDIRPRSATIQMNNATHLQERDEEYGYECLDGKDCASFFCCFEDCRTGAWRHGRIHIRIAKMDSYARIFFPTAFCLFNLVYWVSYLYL
# GABA A receptor alpha-2/beta-2/gamma-2, sequence (P23576 whole entry): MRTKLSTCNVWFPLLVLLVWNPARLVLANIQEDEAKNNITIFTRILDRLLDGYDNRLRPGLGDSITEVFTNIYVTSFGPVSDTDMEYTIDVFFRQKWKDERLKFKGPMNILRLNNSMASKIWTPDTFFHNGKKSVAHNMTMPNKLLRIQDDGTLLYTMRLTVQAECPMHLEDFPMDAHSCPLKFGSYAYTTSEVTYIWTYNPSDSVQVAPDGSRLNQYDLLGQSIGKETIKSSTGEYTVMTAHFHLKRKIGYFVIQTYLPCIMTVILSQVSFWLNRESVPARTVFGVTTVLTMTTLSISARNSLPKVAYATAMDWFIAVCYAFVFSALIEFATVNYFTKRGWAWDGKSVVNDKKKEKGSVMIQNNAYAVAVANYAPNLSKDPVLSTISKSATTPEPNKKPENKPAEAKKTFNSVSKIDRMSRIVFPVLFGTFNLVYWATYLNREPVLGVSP
# GABA A receptor alpha-2/beta-2/gamma-2, sequence (P63138 whole entry): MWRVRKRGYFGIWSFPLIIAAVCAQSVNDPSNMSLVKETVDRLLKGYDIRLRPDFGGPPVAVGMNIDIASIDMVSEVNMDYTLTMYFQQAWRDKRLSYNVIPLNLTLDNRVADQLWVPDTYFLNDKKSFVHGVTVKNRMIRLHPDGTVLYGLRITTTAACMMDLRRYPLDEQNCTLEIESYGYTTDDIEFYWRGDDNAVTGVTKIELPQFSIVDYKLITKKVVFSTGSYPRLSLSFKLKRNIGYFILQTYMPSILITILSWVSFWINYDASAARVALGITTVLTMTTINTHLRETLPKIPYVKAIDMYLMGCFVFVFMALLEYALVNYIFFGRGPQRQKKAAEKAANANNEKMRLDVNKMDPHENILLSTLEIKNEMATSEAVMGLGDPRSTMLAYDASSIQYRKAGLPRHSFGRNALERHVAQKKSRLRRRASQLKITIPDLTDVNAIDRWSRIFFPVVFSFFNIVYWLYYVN
# [3] = Displacement of [3H]Ro-151788 from benzodiazepine binding site of GABAA alpha-1-beta-2-gamma-2 D56C receptor mutant expressed in HEK293T cells; type: cell-based; conditions: hek-293t
# [4] = Displacement of [3H]Ro-151788 from benzodiazepine binding site of GABAA alpha-1-beta-2-gamma-2 A79C receptor mutant expressed in HEK293T cells; type: cell-based; conditions: hek-293t
# [5] = Displacement of [3H]Ro-151788 from benzodiazepine binding site of GABAA alpha-1-beta-2-gamma-2 T81C receptor mutant expressed in HEK293T cells; type: cell-based; conditions: hek-293t
# [6] = Displacement of [3H]Ro-151788 from benzodiazepine binding site of GABAA alpha-1-beta-2-gamma-2 T126C receptor mutant expressed in HEK293T cells; type: cell-based; conditions: hek-293t
# [7] = Displacement of [3H]Ro-151788 from benzodiazepine binding site of GABAA alpha-1-beta-2-gamma-2 M130C receptor mutant expressed in HEK293T cells; type: cell-based; conditions: hek-293t
# [8] = Displacement of [3H]Ro-151788 from benzodiazepine binding site of GABAA alpha-1-beta-2-gamma-2 R132C receptor mutant expressed in HEK293T cells; type: cell-based; conditions: hek-293t
# [9] = Displacement of [3H]Ro-151788 from benzodiazepine binding site of GABAA alpha-1-beta-2-gamma-2 L140C receptor mutant expressed in HEK293T cells; type: cell-based; conditions: hek-293t
# [10] = Displacement of [3H]Ro-151788 from benzodiazepine binding site of GABAA alpha-1-beta-2-gamma-2 T142C receptor mutant expressed in HEK293T cells; type: cell-based; conditions: hek-293t
# [11] = Displacement of [3H]Ro-151788 from benzodiazepine binding site of GABAA alpha-1-beta-2-gamma-2 […] receptor mutant expressed in HEK293T cells; type: cell-based; conditions: hek-293t
# [12] = Displacement of [3H]Ro-151788 from benzodiazepine binding site of GABAA alpha-1-beta-2-gamma-2 R185C receptor mutant expressed in HEK293T cells; type: cell-based; conditions: hek-293t
# [13] = Displacement of [3H]Ro-151788 from benzodiazepine binding site of GABAA alpha-1-beta-2-gamma-2 R194C receptor mutant expressed in HEK293T cells; type: cell-based; conditions: hek-293t
# Summary of the method: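 Transiently expressed in HEK293T (CaHPO4 transfection, equal α/β/γ DNA, 4 μg/subunit; cysteine-mutant γ2L with WT α1, β2). […] One-site competition fit for IC50; Ki by Cheng-Prusoff; mean ± SD, three experiments in triplicate; mutant/WT Ki ratio.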
# [14] = Displacement of [3H]Ro15-1788 from benzodiazepine binding site of GABAA alpha-1 F99C beta2gamma2 receptor mutant expressed in HEK293T cells; type: cell-based; conditions: hek-293t
# [15] = Displacement of [3H]Ro15-1788 from benzodiazepine binding site of GABAA alpha-1 G157C beta2gamma2 receptor mutant expressed in HEK293T cells; type: cell-based; conditions: hek-293t
# [16] = Displacement of [3H]Ro-151788 from benzodiazepine binding site of GABAA alpha1 A160C beta2gamma2 receptor mutant expressed in HEK293T cells; type: cell-based; conditions: hek-293t
# [17] = Displacement of [3H]Ro15-1788 from benzodiazepine binding site of GABAA alpha1 T162C beta-2-gamma-2 receptor mutant expressed in HEK293T cells; type: cell-based; conditions: hek-293t
# Summary of the method: (§2)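 Cysteine mutant α1 subunit made by recombinant PCR, co-transfected with WT β2 and γ2L (equal DNA ratios, 4 μg/subunit, CaHPO4 method) into HEK293T cells; membranes harvested 48 h post-transfection. One-site competition fit; Ki by Cheng-Prusoff; three experiments in triplicate, mean ± SD.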
# [18] = Displacement of [3H]Ro15-1788 from benzodiazepine binding site of GABAA alpha-1 G200C beta2gamma2 receptor mutant expressed in HEK293T cells; type: cell-based; conditions: hek-293t
# [19] = Displacement of [3H]Ro-151788 from benzodiazepine binding site of GABAA alpha1 V202C beta2gamma2 receptor mutant expressed in HEK293T cells; type: cell-based; conditions: hek-293t
# [20] = Displacement of [3H]Ro-151788 from benzodiazepine binding site of GABAA alpha1 S204C beta2gamma2 receptor mutant expressed in HEK293T cells; type: cell-based; conditions: hek-293t
# [21] = Displacement of [3H]Ro-151788 from benzodiazepine binding site of GABAA alpha1 S205C beta2gamma2 receptor mutant expressed in HEK293T cells; type: cell-based; conditions: hek-293t
# [22] = Displacement of [3H]Ro15-1788 from benzodiazepine binding site of GABAA alpha-1 T206C beta2gamma2 receptor mutant expressed in HEK293T cells; type: cell-based; conditions: hek-293t
# [23] = Displacement of [3H]Ro15-1788 from benzodiazepine binding site of GABAA alpha-1 V211C beta2gamma2 receptor mutant expressed in HEK293T cells; type: cell-based; conditions: hek-293t; summary of the method: as §2
# HEK-293T [24] = test: Displacement of [3H]Ro-151788 from benzodiazepine binding site of GABAA alpha-1-beta-2-gamma-2 F77C receptor mutant expressed in HEK293T cells; type: cell-based
# Summary of the method: (§3)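 HEK293T cells in MEM with 10% FBS were transiently transfected by CaHPO4 precipitation with α1, β2 and γ2L subunits (WT or PCR-made, sequence-verified cysteine mutant) in pUNIV, using equal ratios at 4 μg per subunit. Membranes were harvested at 48 h. […] Ki was derived from a one-site fit using Cheng-Prusoff. Mean ± SD, three experiments in triplicate.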
# HEK-293T [25] = test: Displacement of [3H]Ro-151788 from benzodiazepine binding site of GABAA alpha1 D97C beta2gamma2 receptor mutant expressed in HEK293T cells; type: cell-based; summary of the method: as §3
# HEK-293T [26] = test: Displacement of [3H]Ro15-1788 from benzodiazepine binding site of GABAA alpha1 Y209C beta2gamma2 receptor mutant expressed in HEK293T cells; type: cell-based; summary of the method: as §3
# GABA A receptor alpha-3/beta-2/gamma-2, sequence (P18508 whole entry): as the sequence (P18508 whole entry) above
# GABA A receptor alpha-3/beta-2/gamma-2, sequence (P20236 whole entry): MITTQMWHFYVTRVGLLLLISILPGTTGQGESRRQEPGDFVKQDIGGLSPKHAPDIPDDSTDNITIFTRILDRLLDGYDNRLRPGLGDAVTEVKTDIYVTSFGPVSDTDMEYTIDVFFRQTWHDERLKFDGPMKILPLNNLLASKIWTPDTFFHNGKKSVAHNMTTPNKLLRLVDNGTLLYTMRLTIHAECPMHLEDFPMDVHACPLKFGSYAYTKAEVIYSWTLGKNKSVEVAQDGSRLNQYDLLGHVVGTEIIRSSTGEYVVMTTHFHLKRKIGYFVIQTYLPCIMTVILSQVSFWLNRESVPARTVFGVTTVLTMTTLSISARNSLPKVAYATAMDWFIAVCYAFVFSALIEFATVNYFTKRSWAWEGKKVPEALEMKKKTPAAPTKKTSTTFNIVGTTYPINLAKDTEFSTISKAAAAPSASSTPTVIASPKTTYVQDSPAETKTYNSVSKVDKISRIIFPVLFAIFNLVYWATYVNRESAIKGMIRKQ
# GABA A receptor alpha-3/beta-2/gamma-2, sequence (P63138 whole entry): as the sequence (P63138 whole entry) above
smiles,measurement,setting,value
CN1CCN(C(=O)O[C@H]2c3nccnc3C(=O)N2c2ccc(Cl)cn2)CC1 [ESZOPICLONE],pKi,[1],6.79
same,pKi,[2],6.94
same,pKi,[3],7.08
same,pKi,[4],6.41
same,pKi,[5],7.12
same,pKi,[6],7.14
same,pKi,[7],6.99
same,pKi,[8],6.96
same,pKi,[9],7.33
same,pKi,[10],6.30
same,pKi,[11],7.65
same,pKi,[12],7.15
same,pKi,[13],7.17
same,pKi,[14],6.39
same,pKi,[15],5.68
same,pKi,[16],7.22
same,pKi,[17],7.47
same,pKi,[18],6.92
same,pKi,[19],6.60
same,pKi,[20],7.24
same,pKi,[21],7.46
same,pKi,[22],9.08
same,pKi,[23],7.20
CCOC(=O)c1ncn2c1CN(C)C(=O)c1cc(F)ccc1-2 [FLUMAZENIL],Activity,HEK-293T [24],inactive
same,Activity,HEK-293T [25],inactive
same,Activity,HEK-293T [26],inactive
